Results taken from publication PMC2923816 (Bioorganic & medicinal chemistry letters, 2010).
Read-outs that look alike come from different tables or passages of the source.

Key:
human DYRK2 = target: T1, human DYRK2 (Homo sapiens, UniProt Q92630); assay: DYRK2 kinase 33P-incorporation into Woodtide peptide; format: biochemical; details: read-out: IC50 DYRK2, Woodtide substrate
T1 sequence (Q92630 1-601): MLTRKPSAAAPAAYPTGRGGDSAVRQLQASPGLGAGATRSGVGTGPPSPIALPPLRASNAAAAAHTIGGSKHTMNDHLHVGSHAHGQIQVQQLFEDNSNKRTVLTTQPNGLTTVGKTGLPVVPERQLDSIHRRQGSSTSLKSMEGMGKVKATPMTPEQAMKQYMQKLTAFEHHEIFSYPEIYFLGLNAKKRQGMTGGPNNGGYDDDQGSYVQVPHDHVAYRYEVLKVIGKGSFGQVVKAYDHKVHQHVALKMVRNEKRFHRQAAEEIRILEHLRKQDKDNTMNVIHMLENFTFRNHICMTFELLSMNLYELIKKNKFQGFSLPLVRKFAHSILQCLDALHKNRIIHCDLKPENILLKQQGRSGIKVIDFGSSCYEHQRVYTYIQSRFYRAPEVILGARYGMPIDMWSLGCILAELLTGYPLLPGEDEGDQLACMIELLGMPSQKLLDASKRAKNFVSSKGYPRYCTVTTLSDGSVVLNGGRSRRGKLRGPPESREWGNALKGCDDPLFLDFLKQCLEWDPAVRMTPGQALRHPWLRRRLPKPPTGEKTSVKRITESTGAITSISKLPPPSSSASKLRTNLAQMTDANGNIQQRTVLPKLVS

human haspin kinase = target: T2, human haspin kinase (Homo sapiens, UniProt Q8TF76); assay: haspin kinase TR-FRET assay; format: biochemical
T2 sequence (Q8TF76 1-798): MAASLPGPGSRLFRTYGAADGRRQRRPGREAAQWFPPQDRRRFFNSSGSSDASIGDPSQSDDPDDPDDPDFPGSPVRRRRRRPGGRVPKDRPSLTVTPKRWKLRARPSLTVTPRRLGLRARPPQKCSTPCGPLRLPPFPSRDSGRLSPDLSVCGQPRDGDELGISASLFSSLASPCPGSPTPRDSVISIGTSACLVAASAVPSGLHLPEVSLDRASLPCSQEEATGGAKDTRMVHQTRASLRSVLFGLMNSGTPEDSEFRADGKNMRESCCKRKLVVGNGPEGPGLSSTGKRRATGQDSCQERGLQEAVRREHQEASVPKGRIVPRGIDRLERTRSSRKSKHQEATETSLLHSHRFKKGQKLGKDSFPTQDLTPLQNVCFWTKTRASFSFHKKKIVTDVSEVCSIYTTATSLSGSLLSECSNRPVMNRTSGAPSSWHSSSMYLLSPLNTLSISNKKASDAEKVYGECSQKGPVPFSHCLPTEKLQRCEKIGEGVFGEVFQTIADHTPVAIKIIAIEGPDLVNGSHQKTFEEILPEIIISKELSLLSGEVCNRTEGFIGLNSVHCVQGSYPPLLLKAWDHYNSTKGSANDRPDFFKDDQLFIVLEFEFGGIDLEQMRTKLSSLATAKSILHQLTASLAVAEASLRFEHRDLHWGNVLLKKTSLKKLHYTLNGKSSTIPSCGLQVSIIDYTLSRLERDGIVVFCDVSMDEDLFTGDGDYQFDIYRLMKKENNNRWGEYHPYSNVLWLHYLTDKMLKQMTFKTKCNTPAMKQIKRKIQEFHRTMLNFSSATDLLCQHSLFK
Procedure, shortened: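 Human haspin activity measured by TR-FRET at varying test compound concentrations to give IC50, using the HTS format: histone H3 peptide substrate, with phosphorylated product (H3T3ph) detected by a europium-labelled phosphospecific monoclonal antibody. For the selectivity ratio, DYRK2 was assayed by 33P incorporation into Woodtide peptide with human N-terminal GST-fused DYRK2 and γ33P-ATP.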

[1] = read-out: IC50 haspin, TR-FRET assay

| Structure (SMILES) | IC50 (human DYRK2) | selectivity for haspin over DYRK2 (human haspin kinase; ratio of IC50 values) | IC50 (human haspin kinase; [1]) | IC50 (human haspin kinase; read-out: haspin IC50) |
| --- | --- | --- | --- | --- |
| COc1ccc2nc3ccc(Cl)cc3c(SCCCN)c2c1 [Compound 33] | 9.9 µM | 180 fold | 0.055 µM | < 0.06 µM |
| COc1ccc2nc3ccc(OC)cc3c(SCCCN3C(=O)c4ccccc4C3=O)c2c1 [Compound 41] |  |  | 2.1 µM |  |
